The source made the active and inactive calls. The calls are words filed in the database; no cut-off is given here.
Experiments:
Liver microsome [1] = assay: Drug metabolism in rat liver microsomes assessed as 5-(3-(Cyclopropylsulfonyl)phenyl)-3-(4-(methylsulfonyl)-phenyl)pyrazolo[1,5-a]pyridine formation at 10 uM after 1 hr by LC-MS/MS analysis; assay type: ADME
Procedure, shortened: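 Metabolites identified by LC-ESI-MS/MS after in vitro incubation with rat liver microsomes.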

Blood [2] = assay: Drug metabolism in rat blood assessed as metabolite formation from sulfone oxidation on pyrazole at 20 mg/kg, po and 5 mg/kg, iv by LC-MS/MS analysis; assay type: ADME, organism-based; conditions: in vivo
Procedure, shortened: (§1)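 Metabolites identified by LC-ESI-MS/MS in blood samples from the rat PK study (oral and intravenous dosing).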

Rattus norvegicus [3] = assay: Half life in rat at 5 mg/kg, iv; assay type: ADME, organism-based; conditions: in vivo
[4] = Tmax in Plasmodium falciparum 3D7 infected in non-myelodepleted NOD-SCID IL2Rgammanull mouse engrafted with human erythrocytes at 10 mg/kg, po; assay type: ADME, organism-based; conditions: in vivo
Procedure, shortened: (§2)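 Humanized NSG mice infected with P. falciparum received one oral dose per day for 4 consecutive days. Blood was sampled for exposure, with levels of both parent and its main active metabolite measured. Tmax was taken from the blood concentration–time profile after oral dosing.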

[5] = Oral bioavailability in rat at 15 mg/kg; assay type: ADME, organism-based; conditions: in vivo
[6] = Tmax in Plasmodium falciparum 3D7 infected in non-myelodepleted NOD-SCID IL2Rgammanull mouse engrafted with human erythrocytes at 0.5 mg/kg, po; assay type: ADME, organism-based; conditions: in vivo; procedure, shortened: as §2
Plasmodium berghei [7] = assay: Antiplasmodial activity against Plasmodium berghei ANKA expressing GFP infected in mouse assessed as reduction of parasitemia level at 50 mg/kg, po qd for 4 days measured on day 4 post last dose by flow cytometric analysis relative to control; assay type: functional; parameters: scale not given: the % may be the effect or the level left
Procedure, shortened: (§3)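 Mice (n = 3) infected with GFP-transfected P. berghei ANKA. Test agents were suspended in HPMC vehicle (0.5% w/v hydroxypropylmethylcellulose, 0.5% v/v benzyl alcohol, 0.4% v/v Tween 80, 0.9% w/v NaCl in water). Dosed orally at 4, 24, 48 and 72 h post-infection. Parasitemia read by flow cytometry on day 4 (96 h), detection limit 0.1%. Activity = control-minus-treated mean % parasitemia, relative to control.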

Blood [8] = assay: Drug metabolism in mouse assessed as 5-(3-(Cyclopropylsulfonyl)phenyl)-3-(4-(methylsulfonyl)-phenyl)pyrazolo[1,5-a]pyridine level in blood at 50 mg/kg, po after 1 hr; assay type: ADME, organism-based; conditions: in vivo, read-out: Drug metabolism
Procedure, shortened: (§4)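 Snapshot whole-blood levels of parent and its sulfone metabolite at 1, 4 and 24 h after the first 50 mg/kg oral dose. Samples came from the P. berghei-infected efficacy mice, dosed in HPMC suspension vehicle.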

[9] = Half life in rat at 15 mg/kg, po; assay type: ADME, organism-based; conditions: in vivo
Plasmodium berghei [10] = assay: Antiplasmodial activity against Plasmodium berghei ANKA expressing GFP infected in mouse assessed as mouse cured from disease at 50 mg/kg, po qd for 4 days; assay type: functional, organism-based
Plasmodium falciparum = assay: Antiplasmodial activity against drug sensitive Plasmodium falciparum NF54 infected in human erythrocytes after 48 hrs by [3H]-hypoxanthine incorporation assay; assay type: functional, organism-based
[11] = Selectivity index, ratio of IC50 for African green monkey VERO cells to IC50 for Plasmodium falciparum NF54; assay type: toxicity, cell-based; conditions: read-out: Ratio IC50
[12] = Cmax in Plasmodium falciparum 3D7 infected in non-myelodepleted NOD-SCID IL2Rgammanull mouse engrafted with human erythrocytes at 1.5 mg/kg, po; assay type: ADME, organism-based; parameters: dose 1.5 mg/kg, route oral; conditions: in vivo
Procedure, shortened: (§5)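 Engrafted NSG (scid IL2Rgc null) mice infected with P. falciparum were given one oral dose per day for four days. Blood was sampled to measure parent and its sulfone metabolite.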

Blood [13] = assay: Drug metabolism in rat blood assessed as 5-(3-(Cyclopropylsulfonyl)phenyl)-3-(4-(methylsulfonyl)-phenyl)pyrazolo[1,5-a]pyridine formation at 20 mg/kg, po and 5 mg/kg, iv by LC-MS/MS analysis; assay type: ADME, organism-based; conditions: in vivo; procedure, shortened: as §1
Rattus norvegicus [14] = assay: Volume of distribution in rat at 5 mg/kg, iv; assay type: ADME, organism-based; conditions: in vivo
[15] = AUC (0 to 8 hrs) in Plasmodium falciparum 3D7 infected in non-myelodepleted NOD-SCID IL2Rgammanull mouse engrafted with human erythrocytes at 0.5 mg/kg, po; assay type: ADME, organism-based; parameters: dose 0.5 mg/kg, time < 8 hr, route oral; conditions: in vivo; procedure, shortened: as §5
[16] = Cmax in Plasmodium falciparum 3D7 infected in non-myelodepleted NOD-SCID IL2Rgammanull mouse engrafted with human erythrocytes at 0.1 mg/kg, po; assay type: ADME, organism-based; parameters: dose 0.1 mg/kg, route oral; conditions: in vivo; procedure, shortened: as §5
[17] = Tmax in Plasmodium falciparum 3D7 infected in non-myelodepleted NOD-SCID IL2Rgammanull mouse engrafted with human erythrocytes at 1.5 mg/kg, po; assay type: ADME, organism-based; conditions: in vivo; procedure, shortened: as §2
[18] = Tmax in Plasmodium falciparum 3D7 infected in non-myelodepleted NOD-SCID IL2Rgammanull mouse engrafted with human erythrocytes at 0.1 mg/kg, po; assay type: ADME, organism-based; conditions: in vivo; procedure, shortened: as §5
[19] = AUC (0 to 2 hrs) in Plasmodium falciparum 3D7 infected in non-myelodepleted NOD-SCID IL2Rgammanull mouse engrafted with human erythrocytes at 0.1 mg/kg, po; assay type: ADME, organism-based; parameters: time < 2 hr, dose 0.1 mg/kg, route oral; conditions: in vivo; procedure, shortened: as §5
Liver microsome [20] = assay: Metabolic stability of the compound in rat liver microsomes assessed as compound remaining at 0.1 uM after 30 mins by LC-MS/MS analysis; assay type: ADME; conditions: 0.5 h
[21] = Cmax in Plasmodium falciparum 3D7 infected in non-myelodepleted NOD-SCID IL2Rgammanull mouse engrafted with human erythrocytes at 30 mg/kg, po; assay type: ADME, organism-based; parameters: dose 30 mg/kg, route oral; conditions: in vivo; procedure, shortened: as §5
Plasmodium berghei [22] = assay: Antiplasmodial activity against Plasmodium berghei ANKA expressing GFP infected in mouse assessed as reduction of parasitemia level at 10 mg/kg, po qd for 4 days measured on day 4 post last dose by flow cytometric analysis relative to control; assay type: functional; parameters: scale not given: the % may be the effect or the level left; procedure, shortened: as §3
Plasmodium berghei [23] = assay: Antiplasmodial activity against Plasmodium berghei ANKA expressing GFP infected in mouse assessed as reduction of parasitemia level at 3 mg/kg, po qd for 4 days measured on day 4 post last dose by flow cytometric analysis relative to control; assay type: functional; parameters: scale not given: the % may be the effect or the level left; procedure, shortened: as §3
[24] = Selectivity index, ratio of IC50 for CHO cells to IC50 for Plasmodium falciparum NF54; assay type: toxicity, cell-based; conditions: hamster, read-out: Ratio IC50
Plasmodium berghei [25] = assay: Antiplasmodial activity against Plasmodium berghei ANKA expressing GFP infected in mouse assessed as means survival days at 3 mg/kg, po qd for 4 days; assay type: functional
Procedure, shortened: (§6)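 Mice (n = 3) infected with GFP-transfected P. berghei ANKA. Compounds dissolved or suspended in HPMC vehicle (0.5% w/v hydroxypropylmethylcellulose, 0.5% v/v benzyl alcohol, 0.4% v/v Tween 80, 0.9% w/v NaCl in water). Dosed orally 4, 24, 48 and 72 h after infection. Parasitemia read by flow cytometry (detection limit 0.1%). Survival recorded as mean survival time in days.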

Plasmodium berghei [26] = assay: Antiplasmodial activity against Plasmodium berghei ANKA expressing GFP infected in mouse assessed as means survival days at 50 mg/kg, po qd for 4 days; assay type: functional; procedure, shortened: as §6
[27] = AUC (0 to 8 hrs) in Plasmodium falciparum 3D7 infected in non-myelodepleted NOD-SCID IL2Rgammanull mouse engrafted with human erythrocytes at 1.5 mg/kg, po; assay type: ADME, organism-based; parameters: dose 1.5 mg/kg, time < 8 hr, route oral; conditions: in vivo; procedure, shortened: as §5
[28] = Drug level in mouse blood at 50 mg/kg, po after 24 hrs; assay type: ADME, organism-based; conditions: blood, read-out: Drug uptake; procedure, shortened: as §4
[29] = Metabolic stability of the compound in mouse liver microsomes assessed as compound remaining at 0.1 uM after 30 mins by LC-MS/MS analysis; assay type: ADME; conditions: 0.5 h
Liver microsome [30] = assay: Metabolic stability of the compound in human liver microsomes assessed as compound remaining at 0.1 uM after 30 mins by LC-MS/MS analysis; assay type: ADME; conditions: 0.5 h

Compound: C[S+]([O-])c1ccc(-c2cnn3ccc(-c4cccc(S(=O)(=O)C5CC5)c4)cc23)cc1 (stereo unspecified)
- Drug metabolism (Liver microsome [1]): metabolite_detected
- Drug metabolism (Blood [2]): metabolite_detected
- t1/2 (Rattus norvegicus [3]): 2.7 h
- Tmax [4]: 2 h
- bioavailability [5]: 14%
- Tmax [6]: 15 min
- Activity (Plasmodium berghei [7]): 99.8%
- concentration (Blood [8]): 7.9 µM
- half-life [9]: 60 min
- Activity (Plasmodium berghei [10]): Active
- IC50 (Plasmodium falciparum): 6 nM
- selectivity ratio [11]: > 1000
- Cmax [12]: 30 ng/mL
- Drug metabolism (Blood [13]): metabolite_detected
- Vd (Rattus norvegicus [14]): 6.8 L/kg
- AUC(0-t) at 8 h [15]: 12.1 ng·h/mL
- Cmax [16]: 2 ng/mL
- Tmax [17]: 30 min
- Tmax [18]: 15 min
- AUC(0-t) at 2 h [19]: 2.1 ng·h/mL
- Stability (Liver microsome [20]): Stable
- Cmax [21]: 226 ng/mL
- Activity (Plasmodium berghei [22]): 99.9%
- Activity (Plasmodium berghei [23]): 75%
- selectivity ratio [24]: > 1000
- MSD (Plasmodium berghei [25]): 7 days
- MSD (Plasmodium berghei [26]): >30 days
- AUC(0-t) at 8 h [27]: 40.5 ng·h/mL
- concentration at 24 h [28]: 30 nM
- Stability [29]: Stable
- Stability (Liver microsome [30]): Stable

— ChEMBL document CHEMBL3627607, “A Novel Pyrazolopyridine with in Vivo Activity in Plasmodium berghei- and Plasmodium falciparum-Infected Mouse Models from Structure-Activity Relationship Studies around the Core of Recently Identified Antimalarial Imidazopyridazines” (J Med Chem, 2015)
